This note sets out measurements from ChEMBL document CHEMBL1132593, “Structure-activity relationships of pyrazole derivatives as cannabinoid receptor antagonists” (J Med Chem, 1999).

In one assay the target is Cannabinoid receptor 2 (Mus musculus, UniProt P47936). Kind of assay: Binding affinity against Cannabinoid receptor 2 in mouse spleen. In kind it is tissue-based. In short, it runs like this: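 Membranes from frozen mouse spleen (CB2), about 50 μg, prepared in silanized tubes. Incubated 1 h at 30 °C in TME with 0.1% fatty-acid-free BSA, 0.8 nM [3H]2 and varying ligand concentrations. Filtration, four ice-cold washes with buffer containing 0.5% BSA, then scintillation counting. Nonspecific binding defined with 100 nM 2. Three independent experiments in duplicate, normalized to specific binding; 95% confidence limits.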
Sequence of Cannabinoid receptor 2 (P47936 whole entry): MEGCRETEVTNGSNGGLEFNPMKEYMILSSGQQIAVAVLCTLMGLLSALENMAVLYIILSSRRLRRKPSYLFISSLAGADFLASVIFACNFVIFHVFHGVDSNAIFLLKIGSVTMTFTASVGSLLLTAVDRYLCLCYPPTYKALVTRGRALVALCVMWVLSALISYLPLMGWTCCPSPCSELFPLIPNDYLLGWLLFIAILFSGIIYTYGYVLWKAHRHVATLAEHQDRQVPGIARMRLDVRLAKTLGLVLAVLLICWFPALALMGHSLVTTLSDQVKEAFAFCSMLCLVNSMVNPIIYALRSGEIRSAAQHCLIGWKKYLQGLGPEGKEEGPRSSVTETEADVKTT

The target in the next assay is Cannabinoid receptor 1 (Rattus norvegicus, UniProt P20272). Kind of assay: Binding affinity against Cannabinoid receptor 1 in rat forebrain.
Sequence of Cannabinoid receptor 1 (P20272 whole entry): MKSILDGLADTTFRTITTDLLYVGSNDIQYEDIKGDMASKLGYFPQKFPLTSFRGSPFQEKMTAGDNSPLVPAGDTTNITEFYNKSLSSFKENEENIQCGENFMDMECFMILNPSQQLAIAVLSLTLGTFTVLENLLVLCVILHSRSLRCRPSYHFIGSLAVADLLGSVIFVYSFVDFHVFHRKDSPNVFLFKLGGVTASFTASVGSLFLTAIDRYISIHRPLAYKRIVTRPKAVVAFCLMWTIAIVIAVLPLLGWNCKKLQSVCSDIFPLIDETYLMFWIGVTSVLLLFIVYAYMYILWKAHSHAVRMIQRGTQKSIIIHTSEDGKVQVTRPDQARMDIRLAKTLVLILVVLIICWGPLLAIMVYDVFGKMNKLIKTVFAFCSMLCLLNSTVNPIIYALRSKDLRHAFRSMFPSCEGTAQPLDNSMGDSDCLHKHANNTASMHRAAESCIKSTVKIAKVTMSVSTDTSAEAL
For assay [1], the species on record is Cavia porcellus. In words: Dissociation constant [1000(nM)] in myenteric plexus-longitudinal muscle of guinea pig small intestine using the cannabinoid receptor agonist. In kind it is functional, organism-based. In short, it runs like this:
(§1)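 Guinea pig small intestine myenteric plexus-longitudinal muscle. Antagonist tested at the stated concentration against WIN55,212-2 inhibition of electrically evoked contractions. Drugs mixed with two parts Tween 80 by weight and dispersed in saline; Tween 80 served as the reference. Dose ratio from a symmetrical (2+2) dose parallel line assay on the steepest part of the curve. Kd = B/(x−1).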

The species entered for assay [2] is Mus musculus. In words: Dissociation constant [316(nM)] in mouse isolated vas deferens using the cannabinoid receptor agonist. The format is functional, organism-based. The method in brief:
(§2)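 Mouse isolated vas deferens. Antagonist tested at the stated concentration against WIN55,212-2 inhibition of electrically evoked contractions. Drugs dispersed in saline with two parts Tween 80 by weight, with Tween 80 as the reference. Dose ratio (95% confidence limits) from a symmetrical 2+2 dose parallel line assay. Kd from (x−1) = B/Kd.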

Assay [3] deals with T1, Cannabinoid receptor (Homo sapiens) (UniProt P34972+P21554). Kind of assay: Ratio of the binding affinities against rat CB1 to that of mouse CB2; activity value is 1:7.2. In kind it is protein assay.
T1 sequence (P21554 whole entry, looked up): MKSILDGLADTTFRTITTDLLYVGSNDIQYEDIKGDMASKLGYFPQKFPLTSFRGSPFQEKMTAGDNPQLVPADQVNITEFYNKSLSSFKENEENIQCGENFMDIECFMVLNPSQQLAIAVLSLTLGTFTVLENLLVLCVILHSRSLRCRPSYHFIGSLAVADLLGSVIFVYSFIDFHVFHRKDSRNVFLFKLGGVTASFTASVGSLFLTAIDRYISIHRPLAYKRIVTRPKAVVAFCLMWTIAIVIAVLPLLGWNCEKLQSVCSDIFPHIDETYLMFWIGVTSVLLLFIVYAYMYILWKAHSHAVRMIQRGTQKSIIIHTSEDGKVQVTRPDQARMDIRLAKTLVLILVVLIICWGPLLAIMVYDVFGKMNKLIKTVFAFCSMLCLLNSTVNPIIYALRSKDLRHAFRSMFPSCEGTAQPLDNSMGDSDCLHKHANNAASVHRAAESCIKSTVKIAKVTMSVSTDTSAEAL
T1 sequence (P34972 whole entry, looked up): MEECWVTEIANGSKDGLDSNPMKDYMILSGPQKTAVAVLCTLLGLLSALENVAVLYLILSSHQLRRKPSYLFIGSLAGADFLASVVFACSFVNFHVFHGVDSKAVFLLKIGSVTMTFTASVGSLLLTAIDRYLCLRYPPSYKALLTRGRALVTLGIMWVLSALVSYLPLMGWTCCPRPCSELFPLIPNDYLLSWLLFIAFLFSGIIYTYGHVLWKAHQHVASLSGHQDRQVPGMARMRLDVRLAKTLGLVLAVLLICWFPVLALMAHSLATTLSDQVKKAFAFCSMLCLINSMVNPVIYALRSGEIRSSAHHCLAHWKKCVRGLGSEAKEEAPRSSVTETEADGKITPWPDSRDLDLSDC
Assay [4] is filed under the species Mus musculus. In words: Dissociation constant [31.6(nM)] in mouse isolated vas deferens using the cannabinoid receptor agonist. In kind it is functional, organism-based. The method in brief: as §2
The species named for assay [5] is Cavia porcellus. Kind of assay: Dissociation constant [100(nM)] in myenteric plexus-longitudinal muscle of guinea pig small intestine using the cannabinoid receptor agonist. In kind it is functional, organism-based. The method in brief:
as §1

Assay [6] has as its target T1, Cannabinoid receptor (Homo sapiens). Kind of assay: Ratio of the binding affinities against rat CB1 to that of mouse CB2; activity value is 1:85. In kind it is protein assay.
The species entered for assay [7] is Mus musculus. In words: Dissociation constant [1000(nM)] in mouse isolated vas deferens using the cannabinoid receptor agonist. The format is functional, organism-based. In short, it runs like this:
as §2

Assay [8] has as its system Cannabinoid receptor CB1 (Rattus norvegicus) and CB2 (Mus musculus). In words: Ratio of the binding affinities against rat CB1 to that of mouse CB2; activity value is 1:37.
Assay [9] shares this test system. In words: Ratio of the binding affinities against rat CB1 to that of mouse CB2; activity value is 1:2.7.
In assay [10] the target is T1, Cannabinoid receptor (Homo sapiens). Kind of assay: Ratio of the binding affinities against rat CB1 to that of mouse CB2; activity value is 1:17. In kind it is protein assay.

`Cc1c(C(=O)NN2CCCCC2)nn(-c2ccc(Cl)cc2)c1-c1ccc(Cl)cc1` had a Ki on Cannabinoid receptor 2 of 836 nM.
As to `CCc1c(C)c(C(=O)NN2CCCCC2)nn1-c1ccc(Cl)cc1Cl`, the results for the Ki at Cannabinoid receptor 1 and at Cannabinoid receptor 2 were 183 nM and 744 nM, respectively.
`Cc1c(C(=O)NN2CCCCC2)nn(-c2ccc(Cl)cc2Cl)c1-c1ccccc1` registered a Ki on Cannabinoid receptor 2 of 217 nM. Further, the Kd in the assay filed under Cavia porcellus [1] turned out to be 7 nM; in the assay filed under Mus musculus [2], 28 nM.
With `Cc1c(C(=O)NC2CCCCC2)nn(-c2ccc(Cl)cc2Cl)c1-c1ccc(Br)cc1`, in assay [3], the Ratio worked out at 87. In addition, the Ki at Cannabinoid receptor 1 was determined as 11.7 nM; on Cannabinoid receptor 2 it was 1010 nM.
For `Cc1c(C(=O)NN2CCCCC2)nn(-c2ccc(Cl)cc2Cl)c1-c1ccc(Br)cc1`, the values for the Kd in the assay listed under Mus musculus [4] and in the assay listed under Cavia porcellus [5] were 2.64 nM and 0.32 nM, respectively. In addition, the Ki worked out at 16.8 nM at Cannabinoid receptor 1 and 1430 nM at Cannabinoid receptor 2. Also, in assay [6], the Ratio was 85.
With `Cc1c(C(=O)N(C)C2CCCCC2)nn(-c2ccc(Cl)cc2Cl)c1-c1ccc(Br)cc1`, the Ki amounted to 76.7 nM on Cannabinoid receptor 1 and 1260 nM on Cannabinoid receptor 2.
For the molecule `Cc1c(C(=O)N2CCCCC2)nn(-c2ccc(Cl)cc2Cl)c1-c1ccc(Br)cc1`, the Kd in the assay listed under Mus musculus [7] stood at 172 nM; in the assay listed under Cavia porcellus [1], 4.72 nM. For the same molecule, the results for the Ki at Cannabinoid receptor 1 and at Cannabinoid receptor 2 were 125 nM and 4580 nM, respectively. Also, in [8], the Ratio amounted to 37.
As to `Cc1c(C(=O)NN2CCCCCC2)nn(-c2ccc(Cl)cc2Cl)c1-c1ccc(Br)cc1`, the Ki at Cannabinoid receptor 1 was found to be 7.85 nM; at Cannabinoid receptor 2, 215 nM. Further, the figures for the Kd in the assay filed under Cavia porcellus [1] and in the assay filed under Mus musculus [2] were 0.38 nM and 6.8 nM, respectively. Also, the Ratio in assay [6] was found to be 28.
For the molecule `Cc1c(C(=O)NN2CCCCC2)nn(-c2ccc(Cl)cc2Cl)c1-c1ccc(I)cc1`, the Kd in the assay listed under Mus musculus [4] turned out to be 0.5 nM; in the assay listed under Cavia porcellus [5] it was 0.22 nM.
As for `Cc1c(C(=O)NN2CCCCC2)nn(-c2ccc(Cl)cc2Cl)c1-c1ccccc1[N+](=O)[O-]`, the Ratio in assay [9] turned out to be 2.7. Besides, the Ki came out at 255 nM at Cannabinoid receptor 1 and 691 nM at Cannabinoid receptor 2. Besides, the Kd in the assay filed under Cavia porcellus [1] was found to be 5.96 nM; in the assay listed under Mus musculus [2], 25.4 nM.
On to `Cc1c(C(=O)NN2CCCCC2)nn(-c2ccc(Cl)cc2Cl)c1-c1ccccc1I`, for which the Kd in the assay listed under Mus musculus [4] amounted to 7.83 nM; in the assay listed under Cavia porcellus [1] it was 5.87 nM. The Ki is 53.8 nM at Cannabinoid receptor 1 and 577 nM on Cannabinoid receptor 2.
For the molecule `Cc1c(C(=O)NN2CCOCC2)nn(-c2ccc(Cl)cc2Cl)c1-c1ccc(Br)cc1`, the Ki on Cannabinoid receptor 1 is 53.9 nM; at Cannabinoid receptor 2, 2450 nM.
With `Cc1c(C(=O)N2CCN(C)CC2)nn(-c2ccc(Cl)cc2Cl)c1-c1ccc(Br)cc1`, the Kd in the assay listed under Mus musculus [7] came out at 325 nM; in the assay filed under Cavia porcellus [1], 12.3 nM. The figures for the Ki at Cannabinoid receptor 1 and on Cannabinoid receptor 2 were 326 nM and 2340 nM, respectively.
`Cc1c(C(=O)NN2CCCCC2)nn(-c2ccc(Cl)cc2Cl)c1-c1ccc(N)cc1`: the Ki amounted to 81.5 nM on Cannabinoid receptor 1 and 958 nM at Cannabinoid receptor 2. Also, the Kd stood at 42.6 nM in the assay listed under Mus musculus [2] and 2.63 nM in the assay listed under Cavia porcellus [5].
Take `Cc1c(C(=O)NN2CCCCC2)nn(-c2ccc(Cl)cc2Cl)c1-c1ccc(Cl)cc1` [RIMONABANT]: the Kd amounted to 1.98 nM in the assay listed under Mus musculus [4] and 0.25 nM in the assay filed under Cavia porcellus [5].
Consider `Cc1c(C(=O)NCCO)nn(-c2ccc(Cl)cc2Cl)c1-c1ccc(Br)cc1`, for which the Ki at Cannabinoid receptor 1 is 1120 nM; at Cannabinoid receptor 2 it was 19000 nM.
For the molecule `Cc1c(C(=O)NN2CCCCC2)nn(-c2ccc(Cl)cc2Cl)c1-c1ccc([N+](=O)[O-])cc1`, the Ki on Cannabinoid receptor 1 amounted to 57.5 nM; at Cannabinoid receptor 2, 252 nM. The Kd in the assay listed under Cavia porcellus [1] is 2.9 nM; in the assay listed under Mus musculus [2] it was 5.31 nM.
In the case of `Cc1c(C(=O)NN2CCCCC2)nn(-c2ccc(Cl)cc2Cl)c1-c1ccccc1N`, the figures for the Kd in the assay filed under Mus musculus [7] and in the assay filed under Cavia porcellus [5] were 118 nM and 11.2 nM, respectively. The Ratio in assay [9] came to 2.7. Besides, the Ki on Cannabinoid receptor 1 stood at 346 nM; at Cannabinoid receptor 2, 931 nM.
`Cc1c(C(=O)Nc2ccccc2)nn(-c2ccc(Cl)cc2Cl)c1-c1ccc(Br)cc1`: the Ki is 31.1 nM on Cannabinoid receptor 1 and 6750 nM on Cannabinoid receptor 2. Moreover, in [10], the Ratio was determined as 217.
